Screening data from PubChem.
Only some compounds are listed: those with a hit (about 2% of all), similar ones and a draw of the others.
Lipid droplet = inhibitors of hepatocyte lipid droplet formation, primary screen, imaging, high-throughput imaging, BODIPY stain. inhibition, % at 6.5 µM. AML12 mouse hepatocytes, oleate lipid droplets. AID 1656, 2009. hit rate 0.4% among 240,000;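 active = lipid droplet intensity inhibited by at least 50%, with more than 500 cells counted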
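Assay system: AML12 hepatocytes (mouse) / Also added: 100 µM oleic acid challenge / Times: overnight treatment with compound plus oleate / Detection: high-content imaging of BODIPY-stained droplets and DAPI nuclei / Evaluation: % inhibition of lipid droplet signal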
Arrestin-AP2 inh = inhibitors of beta-arrestin/AP2 binding, primary screen, biochemical, GPCR trafficking, flow cytometry. FITC-arrestin peptide / GST-AP2 beads; AP2 beta2 appendage carries R879A mutation. inhibition, % at 10 µM. hit rate 0.31% among 340,000;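 active = inhibition above a set limit, near 3 SD of compounds lacking own fluorescence, cut at about 54% in these data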;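 note: plate controls were DMSO wells for no effect and 5 µM unlabelled arrestin peptide for full effect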
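Assay system: GST-AP2 R879A bound to glutathione beads, E. coli-expressed; Medium: PBS with 0.05% Tween 20 and 0.1% BSA; Also added: fluorescein-tagged arrestin peptide at 50 nM final; Timing: 12 min plus 1 h, RT; Measured by: flow cytometry, FL1 (488/535 nm); Evaluation: percent drop in bead-associated FITC signal.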
B2AR ag = beta2AR agonists driving receptor internalization, primary screen, cell-based, FAP fluorogen, flow cytometry | Am2.2-beta2AR cells | Beta-2 adrenergic receptor (Homo sapiens), P07550 | response, % (test concentration not listed) | hit rate 0.43% among 340,000;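 active = response above a set limit, near 3 SD of response in nonfluorescent compounds, cut at about 42% in these data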
Target sequence (P07550 whole entry, looked up): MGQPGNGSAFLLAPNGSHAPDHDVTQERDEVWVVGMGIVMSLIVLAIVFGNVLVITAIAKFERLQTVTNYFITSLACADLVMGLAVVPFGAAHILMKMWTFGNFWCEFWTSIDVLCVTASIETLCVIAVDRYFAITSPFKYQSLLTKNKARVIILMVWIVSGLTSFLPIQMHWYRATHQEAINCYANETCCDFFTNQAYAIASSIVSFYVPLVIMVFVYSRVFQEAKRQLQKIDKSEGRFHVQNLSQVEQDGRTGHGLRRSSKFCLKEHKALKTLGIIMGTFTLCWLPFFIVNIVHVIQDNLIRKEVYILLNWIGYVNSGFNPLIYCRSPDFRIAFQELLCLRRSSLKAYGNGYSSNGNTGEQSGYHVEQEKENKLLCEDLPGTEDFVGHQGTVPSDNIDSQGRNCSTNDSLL
NTR1 agonist = agonists of human NTR1, primary screen, imaging, U2OS cells, beta-arrestin-GFP, high content. Neurotensin receptor type 1 (Homo sapiens), P30989. NTR1-U2OS beta-arrestin-GFP spot imaging, agonist mode. activation, % at 20 µM. hit rate 0.17% among 330,000. AID 493036, 2011;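 active = activation at or above 40% of the spot to cytoplasm intensity ratio, with at least 20 cells analyzed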;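 note: 0% = DMSO without peptide and 100% = 100 nM NTR1 peptide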
H9c2 TAG inh = inhibitors of triacylglycerol accumulation, primary screen, cell-based, uHTS, fluorescence, H9c2; H9c2 cells, Nile Red lipid (TAG) fluorescence; cells loaded with 200 µM oleic acid; inhibition, % at 12.5 µM; hit rate 0.66% among 230,000;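 active = pattern-corrected inhibition of lipid staining of at least 50% with the nuclear-stain viability signal not falling by more than 50%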;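 note: 0% = DMSO wells and 100% = triacsin C control wells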
GRK2 inh = compounds blocking aptamer binding on GRK2 – biochemical, human GRK2, bead flow cytometry, HTS, primary screen | inhibition of aptamer binding, % at 10 µM | Beta-adrenergic receptor kinase 1 (Homo sapiens), P25098 | FAM-aptamer displacement from GRK2 | hit rate 0.59% among 330,000 | AID 488847, 2010;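 active = inhibition of aptamer binding above 40%, roughly 3 SD of noise, on plates passing a quality check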;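 note: median bead fluorescence of bound FAM aptamer so fluorescent compounds give negative values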
GRK2 inh confirm = GRK2 aptamer-displacing inhibitors, retest, confirmation, biochemical, cherry pick 1, bead flow cytometry. aptamer displacement, % at 10 µM. hit rate 4% among 2,000. shares compounds with GRK2 inh. bead-bound GRK2, FAM-aptamer displacement;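 active = aptamer displacement above 40%, near three times the noise of non-fluorescent compounds, on plates passing quality checks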;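 note: negative values mostly reflect intrinsic compound fluorescence rather than true enhancement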
Aptamer quench = quenches fluorescent RNA aptamer, GRK2 hit artifact. shares compounds with GRK2 inh. 110 tested, under 10 active. Fluorescent RNA aptamer beads, quenching, flow cytometry; active compounds read high. AID 504521. fluorescence change (kMESF span), kMESF (concentration not given with the values);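 active = compounds whose bead fluorescence drops by more than 37 kMESF across the dose range, marking them as dye quenchers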
Aptamer quench SP = aptamer fluorescence quenching in GRK2 counter-screen. 2,000 tested, under 10 active. shares compounds with GRK2 inh. fluorescence response (% of DMSO), % at 10 µM. Carboxyfluorescein RNA aptamer on beads, flow cytometry quenching; active compounds read low;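 active = compounds that quench the bead-bound fluorescent RNA probe, cutting fluorescence to under half of the solvent control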;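 note: counterscreen run without GRK2 so only probe quenching by compound is measured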
GRK2 CP2 = GRK2 aptamer-displacing inhibitors, hit retest, confirmation, biochemical, cherry pick 2, bead flow cytometry; bead-bound GRK2, FAM-aptamer displacement; inhibition of aptamer binding, % at 10 µM; shares compounds with GRK2 inh; 360 tested, under 10 active; AID 504782, 2011;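 active = inhibition of aptamer binding above 40%, about triple the noise seen with nonglowing compounds, on plates passing quality control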;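 note: negative values mostly come from compounds that fluoresce themselves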
FAM quench CP2 = quenches fluorescent RNA aptamer, GRK2 hit artifact | carboxyfluorescein RNA aptamer beads, flow cytometry quenching; active compounds read low | shares compounds with GRK2 inh | 360 tested, under 10 active | fluorescence response vs DMSO, % at 10 µM;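 active = response vs DMSO under 50%, meaning signal dropped by over half, treated as fluorescence quencher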;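 note: labelled aptamer on streptavidin beads without GRK2 as a quench counter-screen; 100% = bead fluorescence of DMSO wells and lower means quenching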
FAM quench DR = quenchers of FAM-labeled RNA aptamer fluorescence, dose response, artefact control for GRK2 aptamer binding project, biochemical, powder set 1, flow cytometry; Bead-bound FAM RNA aptamer fluorescence quenching; active compounds read low; 35 tested, under 10 active; fluorescence ratio to DMSO, % at 11.1 µM; AID 588496, 2011; shares compounds with GRK2 inh;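 active = compounds that dim the fluorescent label, raw bead signal shifting by over 33 units between lowest and highest dose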
An asterisk follows results filed as active.

O=C(COC(=O)CNC(=O)c1ccc([N+](=O)[O-])o1)Nc1ncc(C(F)(F)F)cc1Cl was read as Arrestin-AP2 inh 9, B2AR ag 6, NTR1 agonist 1, H9c2 TAG inh 17 and GRK2 inh 0.
`NS(=O)(=O)c1ccc2nc(NC(=O)c3ccc(Br)o3)sc2c1` gave Lipid droplet 12, Arrestin-AP2 inh -10, B2AR ag -2, NTR1 agonist 1, H9c2 TAG inh 5, GRK2 inh 54*, GRK2 inh confirm 4 and Aptamer quench SP 93.
Screening CCN(CC)c1ccc(CC(=O)NC(C)Cc2ccccc2)cc1 (configuration not stated) returned Arrestin-AP2 inh 23, B2AR ag -2, NTR1 agonist 1, H9c2 TAG inh -24 and GRK2 inh 2.
`O=C(Nc1cccc(C(=O)N2CCOCC2)c1)c1ccccc1Cl` gave Lipid droplet 11, Arrestin-AP2 inh 49, B2AR ag 4, NTR1 agonist 0, H9c2 TAG inh 9 and GRK2 inh 2.
Screening COc1ccc(-c2nn(-c3ccccc3)cc2CNCc2cccnc2)c(F)c1 returned Lipid droplet 2, Arrestin-AP2 inh 12, B2AR ag -8, NTR1 agonist 0, H9c2 TAG inh 4, GRK2 inh 47*, GRK2 inh confirm -4 and Aptamer quench SP 101.
`C=C(C)C(=O)Nc1cccc(C2=NOC3(C2)C[C@@H](C(N)=O)N(C(=O)CCCCC)C3)c1` (some centres not stated) gave Arrestin-AP2 inh -4, B2AR ag -9, NTR1 agonist 1, GRK2 inh 98*, GRK2 inh confirm 90*, Aptamer quench -0.2 and Aptamer quench SP 99.
For O=C(CSc1nc2cc(C(=O)O)ccc2c(=O)n1-c1ccc(F)cc1)Nc1ccc(F)c(F)c1F the results were Arrestin-AP2 inh 20, B2AR ag -5, NTR1 agonist 0 and GRK2 inh 2.
For CC12CC(=O)C3C(CCC4=CC(=O)CCC43C)C1CC=C2CC(=O)O (configuration not stated) the results were Arrestin-AP2 inh 0, B2AR ag 3 and H9c2 TAG inh -7.
For CC(=O)c1cc2c(cc1NS(=O)(=O)c1ccccc1F)OCO2 the results were Lipid droplet 18, Arrestin-AP2 inh -12, B2AR ag 8, NTR1 agonist 0, H9c2 TAG inh 6 and GRK2 inh 0.
Screening CC(C)c1cc(C(=O)NC2CCCc3c2cnn3-c2ccccc2F)no1 (configuration not stated) returned Lipid droplet -12, Arrestin-AP2 inh 3, B2AR ag -4, NTR1 agonist 1, GRK2 inh 69*, GRK2 inh confirm 4 and Aptamer quench SP 97.
`O=C1CC(c2cccs2)c2cc3c(cc2N1)OCCO3` (configuration not stated) gave Lipid droplet 8, Arrestin-AP2 inh -2, B2AR ag -7, NTR1 agonist 1 and GRK2 inh 1.
CC1Nc2nc(N(C)C)[nH]c(=O)c2NC1C (configuration not stated) was read as Lipid droplet -2, Arrestin-AP2 inh -6, B2AR ag 0, GRK2 inh 15, GRK2 inh confirm 1 and Aptamer quench SP 104.
Screening CN1Cc2sc(N)c(C#N)c2CC1(C)C returned Arrestin-AP2 inh 20, B2AR ag -19, NTR1 agonist 12, H9c2 TAG inh -7, GRK2 inh 52*, GRK2 inh confirm 3 and Aptamer quench SP 97.
Screening C=CCOc1cccc(NC(=O)c2ccccc2SC)c1 returned Lipid droplet -1, Arrestin-AP2 inh 7, B2AR ag 0, NTR1 agonist -1, GRK2 inh 92*, GRK2 inh confirm 1 and Aptamer quench SP 90.
For O=[N+]([O-])c1ccc(OCC2CC(c3ccccc3)=NO2)cc1 (configuration not stated) the results were Lipid droplet -2, Arrestin-AP2 inh 5, B2AR ag -8, NTR1 agonist 0, H9c2 TAG inh -4 and GRK2 inh 3.
Screening CCn1cc(Cl)c(C(=O)NNC(=O)CCn2cc([N+](=O)[O-])cn2)n1 returned Arrestin-AP2 inh -3, B2AR ag 18, NTR1 agonist 5, GRK2 inh 63*, GRK2 CP2 -34 and FAM quench CP2 101.
`COc1ccc(-c2cc(C(=O)N(C)Cc3nc4ccccc4c(=O)[nH]3)c3ccccc3n2)cc1OC` gave Arrestin-AP2 inh 6, B2AR ag 20, NTR1 agonist 5, H9c2 TAG inh 19, GRK2 inh 29, GRK2 inh confirm 0 and Aptamer quench SP 101.
For COc1ccc(NC(=O)CCS(=O)(=O)c2ccc(Br)s2)cc1 the results were Lipid droplet -7, Arrestin-AP2 inh -9, B2AR ag -10, NTR1 agonist 0, GRK2 inh 87*, GRK2 inh confirm 43*, Aptamer quench -2.3, Aptamer quench SP 95 and FAM quench DR 97.
CCOc1ccc(CCNC(=O)C2CC(C)=CCC2C(=O)O)cc1OCC (configuration not stated) was read as Lipid droplet -1, Arrestin-AP2 inh -9, B2AR ag -1, NTR1 agonist 0, GRK2 inh 66*, GRK2 inh confirm 53*, Aptamer quench 4.1 and Aptamer quench SP 98.
